# Source: PubChem (several laboratories)
# A selection: hits, their analogues and other compounds. The true share with any hit is near 6.8%.
# MKP-1 inh: MKP-1 phosphatase inhibitors, primary screen, biochemical, in vitro; inhibition, %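 (compounds tested at a single concentration somewhere between 10 and 100 µM)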; actives 0.15% (n = 65,000); recombinant MKP-1, OMFP hydrolysis fluorescence;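 active = inhibition above about 50%, limit read from the data; inconclusive = inhibition over screen mean plus 3 SD, below that limit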;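 note: 0% = DMSO max control wells and 100% = wells with enzyme stopped by NaOH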
# Her2 expr inh: inhibitors of Her2 protein expression, primary screen, SKBR-3 cells, AlphaScreen, 66K library | SKBR-3 HER2 protein level, 18-24 h; hits give low values | HER2 level % of control, % at 10 µM | actives 0.69% (n = 65,000);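 active = HER2 level under 5% of the carrier-only control; inconclusive = no clear call, values can overlap the other calls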;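 note: 100% = DMSO carrier and 0% = 500 nM PU-H71 HSP90 inhibitor; lower value means stronger loss of Her2 protein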
# M1 antag: antagonists of rat M1 muscarinic receptor. Muscarinic acetylcholine receptor M1 (Rattus norvegicus), P08482. CHO-M1 cells, Fluo-4 calcium, ACh EC80 antagonist mode; hits give low values. B-score at 10 µM. actives 3.4% (n = 64,000). AID 628, 2007;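 active = calcium fluorescence response, raw or row-and-column corrected B-score, differing from the plate sample mean either way at a set confidence level, mostly lower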
# HEK293 NFkB inh: inhibitors of PMA/ionomycin-induced NF-kB reporter, primary screen, antigen receptor NF-kB inhibitor project, cell-based, HEK-293 luciferase reporter, luminescence; HEK-293 NF-kB luciferase reporter; inhibition, % at 3 µM; actives 0.21% (n = 62,000);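 active = inhibition above the mean of all tested compounds plus 3 SD, cut at about 40% in these data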;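 note: 0% = stimulated DMSO wells and 100% = 10 µM reference inhibitor 5653914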
#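 Signal: luciferase luminescence; Material: HEK-293 cells with stable firefly luciferase reporter driven by four HIV NF-kB elements; Probe or stimulus: PMA with ionomycin; Replication: tested once; Times: 1 h compound pretreatment, then 16 h stimulation at 37 °C, 5% CO2; Benchmarks: DMSO and 10 µM reference inhibitor; Evaluation: per-plate % inhibition versus controls.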
# Cdc25B inh: inhibitors of Cdc25B phosphatase catalytic domain, primary screen, biochemical, OMFP fluorescence; M-phase inducer phosphatase 2 (Homo sapiens), P30305; recombinant Cdc25B, OMFP fluorescence Ex485/Em525; inhibition, %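 (compounds tested at 10 µM final in the well)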; actives 0.1% (n = 65,000); in the data active = inhibition above about 50%
# Target sequence (P30305 whole entry, looked up, the tested form may be a part): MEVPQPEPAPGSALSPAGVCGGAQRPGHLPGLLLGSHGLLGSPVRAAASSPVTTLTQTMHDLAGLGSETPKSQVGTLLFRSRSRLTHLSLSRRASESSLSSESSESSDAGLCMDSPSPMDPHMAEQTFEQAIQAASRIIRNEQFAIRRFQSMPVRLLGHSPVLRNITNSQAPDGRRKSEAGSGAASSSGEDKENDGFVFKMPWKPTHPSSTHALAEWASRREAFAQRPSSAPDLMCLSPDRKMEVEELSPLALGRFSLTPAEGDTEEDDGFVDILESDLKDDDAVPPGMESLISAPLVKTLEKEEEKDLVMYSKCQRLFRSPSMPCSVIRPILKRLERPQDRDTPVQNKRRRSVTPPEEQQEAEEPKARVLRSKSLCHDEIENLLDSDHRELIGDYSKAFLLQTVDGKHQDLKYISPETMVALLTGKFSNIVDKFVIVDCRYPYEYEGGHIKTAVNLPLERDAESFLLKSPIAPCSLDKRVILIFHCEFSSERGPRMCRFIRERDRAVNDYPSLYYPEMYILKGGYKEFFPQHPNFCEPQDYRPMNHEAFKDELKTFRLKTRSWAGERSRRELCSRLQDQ
# M1 agonist: M1 muscarinic receptor agonists, primary screen, CHO-M1 cells, Fluo-4 calcium, agonist mode. Fluo-4 calcium fluorescence; hits give high values. B-score at 10 µM. actives 3% (n = 64,000). AID 626, 2007;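 active = fluorescence rise, raw or as B-score row- and column-corrected plate score, outside the 99.7% band of its plate's samples, either direction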
# M1 agonist conf: rat M1 muscarinic receptor agonists, confirmation, CHO-M1 cells, Fluo-4 calcium, duplicate retest | fluorescence change (max-min) at 10 µM | shares compounds with M1 agonist | actives 19% (n = 1,700) | Fluo-4 calcium fluorescence, agonist mode; actives lie on both sides;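 active = fluorescence change differs from the solvent-only DMSO control mean at a set confidence level in both duplicate runs; inconclusive = differs from solvent-only control mean in just one of two runs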;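 note: an EC20 dose of acetylcholine follows compound addition during the same imaging run; raw fluorescence intensity difference in instrument units with no normalization to controls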
# M4 ag counter: agonist activity at rat M4 receptor, confirmation, counter-screen for M1 allosteric modulator project, cell-based, agonist mode | AID 1741, 2009 | fluorescence change (max-min) at 10 µM | shares compounds with M1 agonist | CHO M4/Gqi5 cells, Fluo-4 calcium fluorescence; actives lie on both sides | actives 9% (n = 1,700);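 active = fluorescence change differing from the plate's solvent-only control wells at 99.7% confidence in both duplicates, whether higher or lower; inconclusive = differs from solvent controls in only one of two duplicates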
# The depositor's hits bear a star; ? = inconclusive; nt = no result shown.
SMILES,MKP-1 inh,Her2 expr inh,M1 antag,HEK293 NFkB inh,Cdc25B inh,M1 agonist,M1 agonist conf,M4 ag counter
COc1ccccc1-n1nc(C(=O)O)c2ccccc2c1=O,-12,93,-0.049,15,-16,6.6*,?,-30
CCOc1cc(C2C(C#N)=C(N)OC(C)=C2C(C)=O)cc(Br)c1O (configuration not stated),-14,99,-0.027,5,-6,23*,180*,170*
N#CC(C(=O)NCCc1ccccc1)c1nc2ccccc2nc1N1CCOCC1 (configuration not stated),14,91,-0.52,16,-17,-0.27,nt,nt
O=C(CSc1nc2[nH]ncc2c(=O)n1-c1ccccc1)c1ccc2c(c1)OCCO2,36,75,-0.46,-2,-9,7.2*,?,-35
CCN(CC)P1(=O)OC(c2cc(OC)c(OC)c(OC)c2)=Nc2c1c(C)nn2-c1ccccc1 (configuration not stated),13,71,0.43,14,0,4.4*,7,-33
Cc1nc2oc3ccccc3c(=O)c2c(=O)n1Cc1ccccc1,9,79,-0.58,3,5,0.34,nt,nt
CC(C)(C)S(=O)(=O)c1c(C(=O)O)cccc1C(=O)O,17,93,0.049,4,-2,-0.63,nt,nt
O=S(=O)(c1cccc(S(=O)(=O)N2CCC(N3CCCCC3)CC2)c1)N1CCOCC1,0,91,-1.8,7,2,5.9*,-14,-18
N#Cc1ccccc1CSc1nc(N2CCCCC2)nc(N2CCCCC2)n1,-3,112,1.6,3,-7,7.4*,-19,-24
CCn1cc(C(=O)N2CCCC2)c(=O)c2cc(S(=O)(=O)N3CCOCC3)ccc21,0,125,0.05,8,-13,0.0042,nt,nt
O=C1CCN2C=Nc3cccc4ccc1c2c34,11,54,-11*,15,80*,493*,3266*,2765*
O=C(COc1ccccc1)Nc1nn[nH]n1,-2,89,0.049,14,-6,-0.0048,nt,nt
O=C(CN1CCOCC1)Nc1scc(-c2ccccc2)c1C(=O)N1CCOCC1,-1,108,-0.5,8,5,3.4*,?,-34
COc1ccc(C2C(C(C)=O)=C(C)N=c3s/c(=C/c4ccc5c(c4)OCO5)c(=O)n32)cc1 (configuration not stated),24,nt,-0.39,12,-9,3.9*,40,36
Cn1c(=O)[nH]c(=O)c2c1ncn2CCCc1ccccc1,8,130,0.15,2,-23,0.099,nt,nt
NC(=O)C1CCN(C(=O)C2c3ccccc3C(=O)N3CCc4ccccc4C23)CC1 (configuration not stated),24,79,-0.15,14,-26,0.036,nt,nt
CC(C)(C)OC(=O)N1CCN(c2ccc(NC(=O)c3cc4ccccc4oc3=O)cc2)CC1,0,106,0.13,14,-14,0.92,nt,nt
Cc1ccc(C)c(NC(=O)C2CC(O)CN2C(=O)OC(C)(C)C)c1 (configuration not stated),-3,89,-0.18,13,28,0.05,nt,nt
C=CCN1C(c2ccc(OCC)cc2)=CS/C1=C(\C#N)c1nnc2n1CCCCC2,-7,67,-0.61,22,1,6.6*,-3.7,-24
O=C(CN1CCOCC1)NCc1ccccc1,4,63,1,7,-10,0.38,nt,nt
Cc1cc(C)c2c(CC(=O)Nc3nccs3)coc2c1,12,44,0.48,10,-5,-0.13,nt,nt
CCOC(=O)Cc1csc(NC(=O)CSc2nnc(-n3nc(C)cc3C)c3ccccc23)n1,-2,102,-0.72,9,-9,4.7*,0.18,-20
CC(C)N1CCC2(CC1)N=C(c1ccc3c(c1)OCO3)CC(c1cc(Cl)ccc1O)N2 (configuration not stated),0,-18*,nt,13,-5,nt,nt,nt
Cc1nn(Cc2ccc(F)cc2)c(C)c1NC(=O)c1noc2c1CCCCC2,6,96,0.091,9,0,5.9*,-6.7,-40
Cc1c(NS(=O)(=O)c2cccc3nsnc23)c(=O)n(-c2ccccc2)n1C,-20,97,-0.25,nt,20,0.089,nt,nt
SMILES,MKP-1 inh,Her2 expr inh,M1 antag,HEK293 NFkB inh,Cdc25B inh,M1 agonist,M1 agonist conf,M4 ag counter
Cc1nn(Cc2ccc(C(=O)NC(C)(C)C)o2)c(C)c1Br,5,95,-1.9,18,6,3.9*,17,-15
N#CC(C(=O)NCCc1ccccc1)c1nc2ccccc2nc1N1CCCCC1 (configuration not stated),16,96,-0.23,7,-2,17*,63*,121
COCCCNC(=O)C1CCN(c2ncccn2)CC1,-14,67,-0.14,10,-1,2.6*,-22,-51
CCN(CC)CCNC(=O)c1c(O)c2cc(OC)c(OC)cc2[nH]c1=O,1,100,-0.011,2,-9,0.21,nt,nt
CCOC(=O)c1cc2sc(C)cc2n1CC(=O)NCCc1ccccc1,0,54,0.0088,13,-8,-0.36,nt,nt
CCn1nc(C)c(/C=C2\CCCC3=C2OC(N)=C(C#N)C3c2c(C)nn(CC)c2C)c1C (configuration not stated),34,80,0.5,29,-1,14*,100*,?
CCCn1nc(C(=O)Nc2cccc(C(=O)OC)c2)c2ccccc2c1=O,25,77,-0.22,9,1,5.7*,-10,-45
Cn1c(=O)c2c(SCC(=O)N3CCCc4ccccc43)nc(C3CC3)nc2n(C)c1=O,10,85,-2.6*,-2,-9,3.8*,-28*,?
COc1ccc(CNn2c(C)nc3ccccc3c2=O)cc1,4,89,-0.51,12,-9,5.6*,-8.3,-17
Cc1ccc(-c2noc(CCC(=O)NCCCN3CCN(c4cccc(Cl)c4)CC3)n2)cc1,25,71,-3.7*,6,-34,4.4*,?,-46
O=C(Nc1ccccc1Cl)N1CCN(c2ccc3nnc(-c4ccccc4)n3n2)CC1,29,84,-1,24,-3,1.5,nt,nt
